Test results published in ChEMBL document CHEMBL1125728, “Dopamine autoreceptor agonists as potential antipsychotics. 2. (Aminoalkoxy)-4H-1-benzopyran-4-ones” (J Med Chem, 1991).

How the values were obtained:
Dopamine receptor [1] = experiment: Compound was tested for its inhibitory effect on the binding profile in Dopamine receptor using [3H]N-propylnorapomorphine in rat brain.; type: tissue-based
Outline: (§1)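 Rat brain receptor binding with the stated radioligands. IC50 obtained by nonlinear regression from four to five concentrations. [3H]flupenthixol and [3H]N-propylnorapomorphine values come from four independent determinations each, and the [3H]haloperidol value from two experiments. Remaining ligands were determined once.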

Dopamine receptor [2] = experiment: Compound was tested for inhibitory binding activity against Dopamine receptor in rat striatal membranes using [3H]HAL as the radioligand.; type: cell membranes, Striatum, Membrane
Outline: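 [3H]Haloperidol displacement from rat striatal DA receptors, run in duplicate. IC50 obtained by nonlinear regression from four to five concentrations.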

Rattus norvegicus = experiment: Percentage of rats showing signs of stereotyped behavior at 30 mg/kg peroral dose and animals observed for 60 min postdose.; conditions: route oral
Mus musculus = experiment: Inhibition of mouse intraperitoneally.; type: functional; conditions: ip
Outline: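 Inhibition of exploratory locomotor activity, scored together with motor coordination (ataxia). ED50 generated from four to five doses, with 5–12 animals per dose.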

[3] = molecular target: T1, Adrenergic receptor alpha-1 (Rattus norvegicus, UniProt P15823+P23944+P43140); experiment: Compound was tested for its inhibitory effect on the binding profile in Alpha-1 adrenergic receptor using [3H]prazosin in rat brain.; type: tissue-based; outline: as §1
T1 sequence (P15823 whole entry): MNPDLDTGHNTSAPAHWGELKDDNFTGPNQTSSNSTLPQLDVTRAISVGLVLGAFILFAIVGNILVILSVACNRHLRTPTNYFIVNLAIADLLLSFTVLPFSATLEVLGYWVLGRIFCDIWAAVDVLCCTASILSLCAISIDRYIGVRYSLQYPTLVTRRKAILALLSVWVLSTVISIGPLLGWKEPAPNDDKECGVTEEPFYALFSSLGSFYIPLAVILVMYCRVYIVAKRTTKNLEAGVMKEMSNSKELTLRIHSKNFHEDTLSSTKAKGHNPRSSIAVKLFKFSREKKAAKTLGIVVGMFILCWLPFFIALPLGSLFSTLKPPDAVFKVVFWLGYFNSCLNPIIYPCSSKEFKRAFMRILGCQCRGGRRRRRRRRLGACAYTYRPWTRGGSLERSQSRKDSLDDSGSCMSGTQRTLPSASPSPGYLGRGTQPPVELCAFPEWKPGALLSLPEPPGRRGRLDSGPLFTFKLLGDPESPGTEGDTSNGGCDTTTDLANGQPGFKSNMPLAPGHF
T1 sequence (P23944 whole entry): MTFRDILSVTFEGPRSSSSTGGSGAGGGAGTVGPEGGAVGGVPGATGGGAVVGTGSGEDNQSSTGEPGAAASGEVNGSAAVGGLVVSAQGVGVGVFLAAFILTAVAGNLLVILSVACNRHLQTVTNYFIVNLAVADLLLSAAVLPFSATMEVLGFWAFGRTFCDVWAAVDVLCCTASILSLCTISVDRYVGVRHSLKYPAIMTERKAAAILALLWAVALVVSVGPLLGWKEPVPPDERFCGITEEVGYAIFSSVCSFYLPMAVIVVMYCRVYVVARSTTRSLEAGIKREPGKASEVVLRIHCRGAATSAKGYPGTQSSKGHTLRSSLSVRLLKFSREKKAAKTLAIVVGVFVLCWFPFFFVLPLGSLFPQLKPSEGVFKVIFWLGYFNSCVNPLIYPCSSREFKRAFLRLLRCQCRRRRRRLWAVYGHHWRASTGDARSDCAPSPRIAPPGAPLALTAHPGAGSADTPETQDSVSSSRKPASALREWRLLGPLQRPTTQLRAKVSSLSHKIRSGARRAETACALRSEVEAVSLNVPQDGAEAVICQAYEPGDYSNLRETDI
T1 sequence (P43140 whole entry): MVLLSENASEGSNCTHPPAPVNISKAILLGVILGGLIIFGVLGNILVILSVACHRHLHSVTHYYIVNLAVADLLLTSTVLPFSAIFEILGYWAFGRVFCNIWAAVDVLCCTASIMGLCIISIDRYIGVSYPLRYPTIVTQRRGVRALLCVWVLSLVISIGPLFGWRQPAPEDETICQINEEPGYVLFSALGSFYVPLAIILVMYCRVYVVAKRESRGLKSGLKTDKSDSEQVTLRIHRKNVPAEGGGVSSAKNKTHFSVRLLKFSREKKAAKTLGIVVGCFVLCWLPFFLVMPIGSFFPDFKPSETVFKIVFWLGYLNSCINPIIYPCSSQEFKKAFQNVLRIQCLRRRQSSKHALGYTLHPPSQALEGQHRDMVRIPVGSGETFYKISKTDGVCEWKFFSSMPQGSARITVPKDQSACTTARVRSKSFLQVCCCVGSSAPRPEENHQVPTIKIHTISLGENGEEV

IC50 (Dopamine receptor [1]): 59 nM | IC50 (Dopamine receptor [2]): 1000 nM | IC50 [3]: 170 nM
Structure (SMILES): O=c1ccoc2cc(OCCCN3CCN(c4ccccn4)CC3)ccc12
Animals (Rattus norvegicus): 0% | ED50 (Mus musculus): 1.3 mg/kg
